From ChEMBL document CHEMBL4184233, “Design and synthesis of novel dasatinib derivatives as inhibitors of leukemia stem cells” (Bioorg Med Chem Lett, 2018)
Activity calls are given as the source filed them. The rule behind the calls is not given here.

Legend:
K562 = assay: Growth inhibition of human K562 cells; format: functional, cell-based
HL-60 = assay: Growth inhibition of human HL60 cells; format: functional, cell-based
KG-1a [1] = assay: Growth inhibition of human KG1a cells; format: functional, cell-based
[2] = Toxicity in Kunming mouse assessed as survival rat at 200 mg/kg, po dosed once for 2 weeks; format: organism-based; conditions: in vivo
Procedure, shortened: (§1)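 Single oral dose to mice, then observed for 14 days with survival rate recorded. Doses tested were 200, 500 and 1000 mg/kg. The dasatinib comparator was given at 200 mg/kg only.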

MCF7 [3] = conditions: Homo sapiens, 7.5 uM
B16-BL6 [4] = conditions: Mus musculus, 8.13 uM
MCF7 [5] = assay: Inhibition of colony formation in human MCF7 cells incubated for 10 days by crystal violet staining based plate cloning test; format: functional, cell-based
Procedure, shortened: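 MCF-7 colony formation assay. Cells received low, middle and high concentrations (0.96/1.90/3.80 μM or 0.68/1.35/2.70 μM, depending on compound) for 10 days. Colony counts were compared with an untreated control group, with significance at P < 0.05 and P < 0.01.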

B16-BL6 [6] = assay: Inhibition of cell migration of mouse B16-BL6 cells at 1.43 uM incubated for 24 to 48 hrs by cell wound scratch assay; format: functional, cell-based
Procedure, shortened: (§2)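 Wound-scratch migration assay in mouse B16BL6 monolayers. Each compound was given at a single concentration for 2 days, and migration was compared with an untreated control group.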

Mus musculus [7] = assay: Toxicity in Kunming mouse assessed as survival rat at 500 mg/kg, po dosed once for 2 weeks; format: organism-based; conditions: in vivo, 336 h; procedure, shortened: as §1
Mus musculus [8] = assay: Toxicity in Kunming mouse assessed as survival rat at 1000 mg/kg, po dosed once for 2 weeks; format: organism-based; conditions: in vivo, 336 h; procedure, shortened: as §1
KG-1a [9] = assay: Potency index, ratio of IC50 for dasatinib to IC50 for test compound for growth inhibition of human KG1a cells; format: functional
B16-BL6 [10] = assay: Inhibition of cell migration of mouse B16-BL6 cells at 0.82 uM incubated for 24 to 48 hrs by cell wound scratch assay; format: functional, cell-based; procedure, shortened: as §2

SMILES	IC50 (K562) [nM]	IC50 (HL-60) [nM]	IC50 (KG-1a [1]) [nM]	also measured
Cc1nc(Nc2ncc(C(=O)Nc3c(C)cccc3Cl)s2)cc(N2CCN(CCO)CC2)n1 [DASATINIB]	0.069	0.11	8980	survival at 336 h [2]: 100%; inhibition (MCF7 [3]): Active; inhibition (B16-BL6 [4]): Active
Cc1nc(Nc2ncc(-c3nnc(-c4c(C)cccc4Cl)o3)s2)cc(N2CCN(CCN=C=S)CC2)n1	1810	1420	150	–
C=CC(=O)NCCN1CCN(c2cc(Nc3ncc(-c4nnc(-c5c(C)cccc5Cl)o4)s3)nc(C)n2)CC1	150	160	110	–
Cc1nc(Nc2ncc(-c3cn(-c4c(C)cccc4Cl)nn3)s2)cc(N2CCN(CCNC(=O)CCl)CC2)n1	17.6	9.82	450	–
C=CC(=O)NCCN1CCN(c2cc(Nc3ncc(-c4cn(-c5c(C)cccc5Cl)nn4)s3)nc(C)n2)CC1	15.1	5.46	250	–
Cc1nc(Nc2ncc(-c3nnc(-c4c(C)cccc4Cl)o3)s2)cc(N2CCN(CCNC(=O)CCl)CC2)n1	3060	2120	9750	–
Cc1nc(Nc2ncc(C(=O)Nc3c(C)cccc3Cl)s2)cc(N2CCN(CCN)CC2)n1	0.72	0.25	25400	–
Cc1nc(Nc2ncc(C(=O)Nc3c(C)cccc3Cl)s2)cc(N2CCN(CCN=C=S)CC2)n1	3.77	1.07	1960	–
Cc1nc(Nc2ncc(-c3cn(-c4c(C)cccc4Cl)nn3)s2)cc(N2CCN(CCN)CC2)n1	11.7	4.08	2060	–
C=CC(=O)NCCN1CCN(c2cc(Nc3ncc(C(=O)Nc4c(C)cccc4Cl)s3)nc(C)n2)CC1	0.039	0.26	12900	–
Cc1nc(Nc2ncc(-c3nnc(-c4c(C)cccc4Cl)o3)s2)cc(N2CCN(CCN)CC2)n1	260	110	680	–
Cc1nc(Nc2ncc(-c3nnc(-c4c(C)cccc4Cl)o3)s2)cc(N2CCN(CCO)CC2)n1	230	150	50	inhibition (MCF7 [5]): Dose-dependent effect; inhibition (B16-BL6 [6]): Active; survival at 336 h [2]: 100%; Activity (Mus musculus [7]): Non-Toxic; Activity (Mus musculus [8]): Non-Toxic; Ratio IC50 (KG-1a [9]): 180
Cc1nc(Nc2ncc(C(=O)Nc3c(C)cccc3Cl)s2)cc(N2CCN(CCNC(=O)CCl)CC2)n1	1.67	0.86	13600	–
Cc1nc(Nc2ncc(-c3cn(-c4c(C)cccc4Cl)nn3)s2)cc(N2CCN(CCO)CC2)n1	14.1	4.19	140	inhibition (MCF7 [5]): Dose-dependent effect; inhibition (B16-BL6 [10]): Active; survival at 336 h [2]: 100%; Activity (Mus musculus [7]): Non-Toxic; Activity (Mus musculus [8]): Non-Toxic
Cc1nc(Nc2ncc(-c3cn(-c4c(C)cccc4Cl)nn3)s2)cc(N2CCN(CCN=C=S)CC2)n1	36.5	16.6	320	–
